Test results reported in ChEMBL document CHEMBL3091368, “Structure-based design, synthesis, and evaluation of imidazo[1,2-b]pyridazine and imidazo[1,2-a]pyridine derivatives as novel dual c-Met and VEGFR2 kinase inhibitors” (Bioorg Med Chem, 2013).
Values after ≈ are worked out from the molar mass of the structure shown.

What was measured:
[1] = Kinetic solubility of the compound in second fluid of disintegration test of Japanese pharmacopoeia containing bile acid at pH 6.8 by HPLC analysis; type: physicochemical; settings: read-out: Kinetic_solubility
Summary of the method: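 Kinetic solubility in JP second disintegration fluid with bile acid. Compound DMSO solutions added in small volumes to the aqueous buffer and incubated. Precipitate removed by filter-plate filtration, and dissolved compound in the filtrate quantified by HPLC.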

[2] = Clearance in mouse liver microsomes at 1 umol/L by HPLC analysis; type: ADME, Microsome; settings: read-out: CLH
Summary of the method: (§1)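 Hepatic microsomes at 0.2 mg protein/mL in 50 mmol/L potassium phosphate, pH 7.4, with test compound at 1 µmol/L, incubated at 37 °C. Started by adding an NADPH-generating system (MgCl₂, glucose-6-phosphate, β-NADP⁺, G6P dehydrogenase). Stopped with an equal volume of acetonitrile. Parent compound loss measured by HPLC-UV or LC/MS/MS.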

[3] = Clearance in human liver microsomes at 1 umol/L by HPLC analysis; type: ADME; settings: read-out: CLH; summary of the method: as §1

Structure (SMILES) | solubility kinetic [1] | microsomal CLint at 1 µM [2] | microsomal CLint at 1 µM [3]
Cc1ccc(C(=O)Nc2ccc(Oc3ccc4nc(NC(=O)C5CC5)cn4c3)c(F)c2)c(=O)n1-c1ccccc1.Cl | > 110 µg/mL | 10 µL/min/mg | 6 µL/min/mg
O=C(Nc1ccc(Oc2ccc3nc(NC(=O)C4CC4)cn3c2)c(F)c1)c1cccn(-c2ccccc2)c1=O | 4.7 µg/mL (≈ 8.98 µM) | 15 µL/min/mg | 5 µL/min/mg
O=C(Nc1ccc(Oc2ccc3nc(NC(=O)C4CC4)cn3n2)c(F)c1)c1cccn(-c2ccccc2)c1=O | 3.2 µg/mL (≈ 6.1 µM) | 11 µL/min/mg | 3 µL/min/mg

The remaining lines, values ahead:

solubility kinetic [1] | microsomal CLint at 1 µM [2] | microsomal CLint at 1 µM [3] | Structure (SMILES)
> 140 µg/mL | 8 µL/min/mg | 11 µL/min/mg | Cc1ccc(C(=O)Nc2ccc(Oc3ccc4nc(NC(=O)C5CC5)cn4n3)c(F)c2)c(=O)n1-c1ccccc1
92 µg/mL (≈ 171 µM) | – | – | Cc1ccc(C(=O)Nc2ccc(Oc3ccc4nc(NC(=O)C5CC5)cn4c3)c(F)c2)c(=O)n1-c1ccccc1
